Assay: Toxicity liver stage against HepG2, at 10uM
Format: cell-based
Design: test concentration 10 uM, cell line HepG2-A16-CD81EGFP
Conditions: human, HepG2-A16-CD81EGFP cells; read-out: INHIBITION
Procedure, shortened: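 Uninfected HepG2-A16-CD81EGFP cells, 3 × 10^3 per well, 1536-well, plated on prespotted compound at 10 μM final, parasite-free screening media added to match infected plates; puromycin 10 μM positive, DMSO 0.5% negative; run in parallel with 48 h PbLuc assay at 37 °C, 5% CO2; viability by CellTiter-Glo luminescence, normalized to controls.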

COCCOc1ccnc(-c2noc([C@@H]3CCCN3C)n2)c1
cytotoxicity at 10 µM: -7.18%

CC(C)(C)CN1CCC[C@H]1c1nc(-c2cncnc2N)no1
cytotoxicity at 10 µM: -3.66%

COC(=O)[C@@H]1Cc2c[nH]c3cccc(c23)[C@H](CC(C)C)N1
cytotoxicity at 10 µM: 9.57%

CN1CCC(N[C@@H]2CO[C@H](CNC(=O)C3CCCC3)[C@H]2O)CC1
cytotoxicity at 10 µM: -4.63%

CC[C@H]1CN2CC[C@H]1C[C@@H]2CNC(=O)c1ccco1
cytotoxicity at 10 µM: 3.46%

CCOC(=O)[C@H]1[C@@H](O)C(=O)N(C)C12CCN(C(=O)OC)CC2
cytotoxicity at 10 µM: -0.817%

CCOC(=O)CNC(=O)N1CCC(OC)c2ccccc2N(C)C(=O)C1 (stereo not given)
cytotoxicity at 10 µM: 3.36%

COc1ccc2c3c1CN(S(C)(=O)=O)CC3=CC(C)(C)CO2
cytotoxicity at 10 µM: 7.77%

CC(C)OCC(=O)Nc1ccc(Oc2ccc3c(c2)OCO3)nc1
cytotoxicity at 10 µM: -13.1%

Cc1cc(=O)n(CCNS(=O)(=O)c2ccc(F)c(Cl)c2)cn1
cytotoxicity at 10 µM: 1.18%

COc1ncccc1CN1CCc2[nH]nc(C(=O)N(C)C)c2C1
cytotoxicity at 10 µM: 1.55%

CCOCC1c2c(ncn2C(C)C)CCN1C(=O)CC (stereo not given)
cytotoxicity at 10 µM: 4.17%

Cc1cnc(N2CCC[C@@H]3CN(S(C)(=O)=O)C[C@@H]32)nc1
cytotoxicity at 10 µM: 9.34%

CN1CCN([C@@H]2CN(C(=O)c3ccnnc3)[C@@H]3CCCO[C@H]23)CC1
cytotoxicity at 10 µM: 7.16%

CCS(=O)(=O)N1CCC2(CC1)CC(OCC1CC1)CO2 (stereo not given)
cytotoxicity at 10 µM: 7.92%

Nc1nc2c(s1)C(c1c(F)cccc1Cl)CC(=O)N2 (stereo not given)
cytotoxicity at 10 µM: 4.21%

CCC1=NC(SCC(=O)c2ccc(Cl)cc2)c2cc(CC)sc2N1 (stereo not given)
cytotoxicity at 10 µM: 8.16%

Cc1nn(C)c2cn(CC(=O)N3CCN(c4ccccn4)CC3)nc12
cytotoxicity at 10 µM: 3.57%

Cc1nc2[nH]cnc(NCCN3CCCC3)c-2n1
cytotoxicity at 10 µM: -12%

CCn1cc(C(=O)n2nc(C)cc2C)c(S(=O)(=O)N2CCCCC2)n1
cytotoxicity at 10 µM: -3.81%

Cc1ccn(-c2ccnc(N3CCSCC3)n2)n1
cytotoxicity at 10 µM: 9.87%

Cc1cc(NC(=O)CN2C(=O)CC(C)(C)c3ccccc32)no1
cytotoxicity at 10 µM: -3.29%

CCn1cc(CN2CCC(c3ncc(Cl)cc3S(C)(=O)=O)CC2)c(C)n1
cytotoxicity at 10 µM: 5.68%

COc1c(CNCCc2c[nH]c3ccccc23)c(C)nn1C
cytotoxicity at 10 µM: 15%

CCc1ccc(S(=O)(=O)Nc2cnccc2C)s1
cytotoxicity at 10 µM: -3.63%

CN1CCN(C)C(CNC(=O)N(C)Cc2ccc(Cl)c(F)c2)C1 (stereo not given)
cytotoxicity at 10 µM: 6.32%

CNc1ncc(C(=O)N2CCCC(Cc3ccccc3OC)C2)s1 (stereo not given)
cytotoxicity at 10 µM: -0.094%

Cc1cc(C)n(CC(C)CNC(=O)N(C)Cc2cc(C)on2)n1 (stereo not given)
cytotoxicity at 10 µM: -10.2%

Cc1ccc(C(=O)N2CCN(c3ncnc4nc(N)ccc34)CC2)cc1
cytotoxicity at 10 µM: 8.88%

COC(=O)CN(C(=O)c1cccc(F)c1Cl)c1cccc(C)n1
cytotoxicity at 10 µM: 9.5%

O=C(c1ccoc1)N1CCC(O)(C(F)(F)F)CC1
cytotoxicity at 10 µM: 3.88%

CCC1CN(CCCO)c2ccccc2O1 (stereo not given)
cytotoxicity at 10 µM: -7.24%

COC1CCCN(C(=O)NCc2ccc(C(=O)N(C)C(C)C)cc2)C1 (stereo not given)
cytotoxicity at 10 µM: -24.8%

CN(C(=O)c1ccncc1F)c1ccccc1S(C)(=O)=O
cytotoxicity at 10 µM: 2.23%

COc1ccccc1N(C)S(=O)(=O)c1cc(C(=O)O)cs1
cytotoxicity at 10 µM: -5.82%

CC(C)CCn1ccc(NC(=O)N2CCCC2C(C)(C)O)n1 (stereo not given)
cytotoxicity at 10 µM: 5.07%

COc1ccc(CNCCc2cc(F)cc3c2OCOC3)c(OC)c1
cytotoxicity at 10 µM: -3.41%

CC(CN1CCOCC1)NC(=O)c1cc(Cl)c2c(c1)OCO2 (stereo not given)
cytotoxicity at 10 µM: -2.35%

Cc1csc(N2CCN(Cc3nccn3C)CC2C)n1 (stereo not given)
cytotoxicity at 10 µM: -0.274%

CN(C)c1cc(C(=O)NCC2(c3cccc(F)c3)CCOCC2)ccn1
cytotoxicity at 10 µM: 8.8%

CCN(CCc1nccs1)C(=O)c1ncoc1C
cytotoxicity at 10 µM: 11.3%

Cc1nc(CNc2ccc(C(=O)NCc3ccco3)cc2C)no1
cytotoxicity at 10 µM: 5.38%

Cc1cc(C)n(-c2ccc(C(=O)NCC(c3cccs3)N(C)C)cc2)n1 (stereo not given)
cytotoxicity at 10 µM: 4.58%

Cc1nnc(CN(Cc2ccc(Cl)c(Cl)c2)C(C)C)o1
cytotoxicity at 10 µM: 4.91%

CNC(=O)c1ccc2c(c1O)OC(C)(C)C2
cytotoxicity at 10 µM: -6.08%

CC(C)c1nnc2n1CCN(C(=O)c1ccc3c(c1)NC(=O)CO3)C2
cytotoxicity at 10 µM: 7.07%

CCN1CC(C(=O)NC(C)(C)CNC(=O)OC(C)(C)C)CC1=O (stereo not given)
cytotoxicity at 10 µM: 7.79%

CCC(C)NC(=O)c1ccccc1-n1cnnn1 (stereo not given)
cytotoxicity at 10 µM: 13%

Cc1ccc2ncnc(N3CCOCC3c3c(C)nn(C)c3C)c2c1 (stereo not given)
cytotoxicity at 10 µM: 12.2%

CCN(Cc1nc(C(C)C)no1)Cc1cccs1
cytotoxicity at 10 µM: -8.57%

CC1Cc2ccccc2N1Cc1occc1C(=O)OCC(N)=O (stereo not given)
cytotoxicity at 10 µM: -9.18%

CC(C)c1ccc(-c2nnn(CCNS(C)(=O)=O)n2)cc1
cytotoxicity at 10 µM: -3.51%

CC(=O)c1c(F)cccc1N1CCC(CS(N)(=O)=O)CC1
cytotoxicity at 10 µM: -7.79%

Cc1nc(C)n(CC2CN(CC(=O)Nc3nccs3)CCO2)n1 (stereo not given)
cytotoxicity at 10 µM: -13.8%

CCN1Cc2c(C(=O)NC(C)C(C)C)ncn2-c2ccccc2S1(=O)=O (stereo not given)
cytotoxicity at 10 µM: -66.3%

Cc1nc(NCC2CC2)nc2c1COCC21CCN(C(=O)NC(C)C)C1 (stereo not given)
cytotoxicity at 10 µM: -83.2%

CC(C)NC(=O)C1CN(C(=O)c2ccccc2)CC12CCOCC2 (stereo not given)
cytotoxicity at 10 µM: -82.6%

C[C@@H]1CN(C(=O)c2cn(CCN3CCCCC3)nn2)C[C@H](C)O1
cytotoxicity at 10 µM: 4.89%

CCN(CC)Cc1cc(C(=O)N2CCCC(CC)(C(=O)O)C2)c(C)o1 (stereo not given)
cytotoxicity at 10 µM: 7.25%

CCCn1ccnc1-c1nccn1CCC(N)=O
cytotoxicity at 10 µM: -10.3%

O=C(O)c1cc(-n2cc3c(n2)CCC3)cc(S(=O)(=O)NC2CCCC2)c1
cytotoxicity at 10 µM: -2.05%

NC(=O)NCC(=O)N1CCCC(OCc2cccnc2)C1 (stereo not given)
cytotoxicity at 10 µM: -1.53%

CC(C)Oc1ccc2c(NC(=O)CNC(N)=O)nn(CC(F)(F)F)c2c1
cytotoxicity at 10 µM: -5.89%

CCN(Cc1cnc(-c2ccccn2)nc1)C1CCS(=O)(=O)C1 (stereo not given)
cytotoxicity at 10 µM: -5.24%

COCCn1cncc1CN1CCCC(C)(c2ccccc2)C1 (stereo not given)
cytotoxicity at 10 µM: 0.363%

CCn1nc(C(=O)N2CCNCC2C(=O)Nc2ccc(C)nc2)cc1C (stereo not given)
cytotoxicity at 10 µM: 10.2%

CC[C@@]1(O)CCN(c2ncc(Cl)cc2C(F)(F)F)C[C@H]1O
cytotoxicity at 10 µM: 11.6%

c1cncc(NCCNC2CCSC2)c1 (stereo not given)
cytotoxicity at 10 µM: -3.22%

CN(C)c1ncnc2c1CCN(C(=O)CN1CCCCC1)C2
cytotoxicity at 10 µM: -0.747%

CN(C)C(=O)CCC1CCCN(Cc2ccc(-c3cccnc3)cc2)C1 (stereo not given)
cytotoxicity at 10 µM: 4.96%

COc1c(F)cc(F)cc1-c1nc2c([nH]1)CCNC2
cytotoxicity at 10 µM: 3.94%

COc1cccc(-c2cc(NCCO)nc3[nH]ccc23)n1
cytotoxicity at 10 µM: 4.46%

O=S1(=O)COCCN1Cc1ccc(F)c(F)c1
cytotoxicity at 10 µM: 3.42%

CC(=O)NC(C(=O)N1CCn2cncc2C1)C(C)C (stereo not given)
cytotoxicity at 10 µM: -14.7%

Cc1nc[nH]c1-c1nccn1CCCN(C)C
cytotoxicity at 10 µM: 5.05%

CCC(C)Sc1ncc(-c2c(C#N)c(N)nc3c2COCC3)cn1 (stereo not given)
cytotoxicity at 10 µM: 15.1%

Cc1nc2c(N3CCC(O)(Cn4ccnc4)CC3)ncnc2o1
cytotoxicity at 10 µM: 6.35%

O=C1CCC(C(=O)N(Cc2ccsc2)CC2CCCO2)=NN1 (stereo not given)
cytotoxicity at 10 µM: -7.97%

CCN1CCCC(c2c(-c3ccccc3)ncn2Cc2csc(N)n2)C1 (stereo not given)
cytotoxicity at 10 µM: -0.386%

NCCc1n[nH]c(=O)n1-c1cccc2ccccc12
cytotoxicity at 10 µM: 3.96%

Cc1ccsc1-c1nc(CN(C)Cc2noc(C(C)C)n2)c(C)o1
cytotoxicity at 10 µM: -5.85%

Cc1nccn1CCCC(=O)N1CCC2(CCC(=O)N(C(C)C)C2)CC1
cytotoxicity at 10 µM: -10.8%

O=C(CN1CCNCC1)N1CC[C@@H](c2ccc3ccccc3c2)[C@H](O)C1
cytotoxicity at 10 µM: -8.9%

CCN(CCn1cccn1)Cc1nc(-c2ccccc2F)oc1C
cytotoxicity at 10 µM: 1.04%

CCn1nc(CNC(=O)C2CC(=O)N(C3CCCC3)C2)c2ccccc21 (stereo not given)
cytotoxicity at 10 µM: -25.8%

O=S(=O)(NCC1CCOc2ccccc2C1)N1CCOCC1 (stereo not given)
cytotoxicity at 10 µM: -9.75%

COCC1CCCN(C(=O)c2cc(Cn3ccc4ccccc43)[nH]n2)C1 (stereo not given)
cytotoxicity at 10 µM: -11.5%

Cc1nc(CN2CCCC(Cn3cncn3)C2)nc2ccccc12 (stereo not given)
cytotoxicity at 10 µM: -16.2%

CCOc1ncccc1CNC(=O)c1c(C)oc(C)c1C
cytotoxicity at 10 µM: -3.75%

CNS(=O)(=O)Cc1cccc(CNC(=O)Nc2cn[nH]c2)c1
cytotoxicity at 10 µM: -11.2%

Cc1cnn(CC2CCCN2C(=O)CN(C)C2CC2)c1 (stereo not given)
cytotoxicity at 10 µM: 3.63%

CNC(=O)c1ccc(S(=O)(=O)NCc2cccnc2N(C)C)cc1
cytotoxicity at 10 µM: 1.59%

Cc1cc(C)n(C2CCCN(C(=O)Cc3ccc(C#N)cc3)C2)n1 (stereo not given)
cytotoxicity at 10 µM: -1.31%

COc1ccc(CC(=O)N2CCCC(n3nc(C)cc3C)C2)cc1F (stereo not given)
cytotoxicity at 10 µM: -1.76%

O=C(c1cc(Cl)c2c(c1)OCO2)N1CCCC(n2cncn2)C1 (stereo not given)
cytotoxicity at 10 µM: -8.75%

Cc1nc2ccnn2c(C)c1CCC(=O)N1CCN(C2CC2)CC1
cytotoxicity at 10 µM: -7.2%

Cc1cccc(OCCNC(=O)CN2CCCC2Cn2cccn2)c1 (stereo not given)
cytotoxicity at 10 µM: -9.46%

Cc1cc(C)c(CNC(=O)NCc2ccc3c(c2)CCC3)c(=O)[nH]1
cytotoxicity at 10 µM: 10.4%

CCNc1cc2c(nn1)CCN(C(=O)CC1CCCCC1)C2
cytotoxicity at 10 µM: -10.3%

CCC1CN(C(=O)NCCOc2ccc3c(c2)OCO3)CCO1 (stereo not given)
cytotoxicity at 10 µM: -4.25%

O=C1C[C@H]2[C@@H](CCN2C(=O)c2ccccc2)N1CCN1CCOCC1
cytotoxicity at 10 µM: -3.33%

O=C(C1CCOCC1)N1CCc2ncc(CN3CCCC3)n2CC1
cytotoxicity at 10 µM: -76.1%

COCCN1CCCn2cnc(CNC(=O)N(C)C)c2C1
cytotoxicity at 10 µM: 4.47%

CO[C@H]1CCN(Cc2cccc(C)n2)[C@@H]2CN(Cc3cccnc3)C[C@H]12
cytotoxicity at 10 µM: -11.3%

CN(C)CCN1C(=O)CCC12CCN(Cc1cccs1)CC2
cytotoxicity at 10 µM: 3.88%

c1cnc2c(c1)cc([C@H]1CCCO1)n2CCN1CCOCC1
cytotoxicity at 10 µM: -11.3%

CC(C)NC(=O)CC1COC2(CCN(Cc3cccs3)CC2)C1 (stereo not given)
cytotoxicity at 10 µM: 4.57%

O=C(CCc1ccccc1)N1C[C@@H]2CN(Cc3ccoc3)CCO[C@@H]2C1
cytotoxicity at 10 µM: -77.8%

COc1ncccc1CN1C[C@H]2C[C@@H](C(=O)NCC3CC3)N(C)[C@H]2C1
cytotoxicity at 10 µM: -2.54%

CC(C)=CCN1C[C@@H]2CC[C@H]1CN(CCC(=O)NCc1ccco1)C2
cytotoxicity at 10 µM: -3.08%

Reference: ChEMBL document CHEMBL4513216, “Probing the Open Global Health Chemical Diversity Library for Multistage-Active Starting Points for Next-Generation Antimalarials” (ACS Infect Dis, 2020)
